{
  "source": "ChEMBL document CHEMBL1137728",
  "about": "“Synthesis of novel thiazolone-based compounds containing pyrazoline moiety and evaluation of their anticancer activity” (2009)",
  "format_in_all_cases": "functional",
  "key": {"[1]": {"system": "MOLT-4", "experiment": "Anticancer activity against human MOLT4 cells assessed as cell growth at 10 uM after 48 hrs by SRB assay", "details": "MOLT-4, 48 h, read-out: Activity", "summary_of_the_method": "(§1)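 US NCI one-dose screen across about 60 human tumour cell lines. A single concentration of 10^-5 M was applied with 48 h continuous exposure. The end point was sulforhodamine B protein staining, read spectrophotometrically. Results are given as percent growth of treated cells relative to untreated controls.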"}, "[2]": {"experiment": "Anticancer activity against human NCI60 cells assessed as cell growth at 10 uM after 48 hrs by SRB assay", "details": "NCI60, 48 h, read-out: Activity", "summary_of_the_method": "as §1"}, "[3]": {"system": "CCRF-CEM", "experiment": "Anticancer activity against human CCRF-CEM cells assessed as cell growth at 10 uM after 48 hrs by SRB assay", "details": "read-out: Activity", "summary_of_the_method": "as §1"}, "[4]": {"system": "HL-60(TB)", "experiment": "Anticancer activity against human HL-60(TB) cells assessed as cell growth at 10 uM after 48 hrs by SRB assay", "details": "HL-60, 48 h, read-out: Activity", "summary_of_the_method": "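Single-dose NCI-60 screen: 10^-5 M added to culture, 48 h incubation; endpoint by sulforhodamine B protein staining read spectrophotometrically; reported as percent growth of treated cells versus untreated control cells.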"}, "[5]": {"system": "NCI/ADR-RES", "experiment": "Growth inhibition of human NCI/ADR-RES cells after 48 hrs by SRB assay", "summary_of_the_method": "(§2)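 NCI five-dose screen across about 60 human tumour cell lines, at 10-fold dilutions from 10^-4 to 10^-8 M with 48 h continuous exposure, read by SRB. Percent growth used time-zero, untreated control and treated absorbances. GI50 was the concentration giving 50% lower net protein increase than controls. Values beyond the tested range were reported as more or less than the maximum or minimum concentration.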"}, "[6]": {"system": "786-0", "experiment": "Growth inhibition of human 786-0 cells after 48 hrs by SRB assay", "details": "786-0, 48 h", "summary_of_the_method": "as §2"}, "[7]": {"system": "UACC-62", "experiment": "Growth inhibition of human UACC62 cells after 48 hrs by SRB assay", "details": "UACC-62, 48 h", "summary_of_the_method": "as §2"}, "[8]": {"system": "HOP-92", "experiment": "Growth inhibition of human HOP92 cells after 48 hrs by SRB assay", "details": "HOP-92, 48 h", "summary_of_the_method": "as §2"}, "[9]": {"experiment": "Growth inhibition of human […] cells after 48 hrs by SRB assay", "summary_of_the_method": "as §2"}, "[10]": {"system": "CCRF-CEM", "experiment": "Growth inhibition of human CCRF-CEM cells after 48 hrs by SRB assay", "summary_of_the_method": "as §2"}, "[11]": {"system": "KM12", "experiment": "Growth inhibition of human KM12 cells after 48 hrs by SRB assay", "details": "KM12, 48 h", "summary_of_the_method": "as §2"}, "[12]": {"system": "HCT-15", "experiment": "Growth inhibition of human HCT15 cells after 48 hrs by SRB assay", "details": "HCT-15, 48 h", "summary_of_the_method": "as §2"}, "[13]": {"system": "U-251", "experiment": "Growth inhibition of human U251 cells after 48 hrs by SRB assay", "details": "U-251, 48 h", "summary_of_the_method": "as §2"}, "[14]": {"system": "IGROV-1", "experiment": "Growth inhibition of human IGROV1 cells after 48 hrs by SRB assay", "details": "IGROV-1, 48 h", "summary_of_the_method": "as §2"}, "[15]": {"system": "SN12C", "experiment": "Growth inhibition of human SN12C cells after 48 hrs by SRB assay", "summary_of_the_method": "as §2"}, "[16]": {"system": "HOP-62", "experiment": "Growth inhibition of human HOP62 cells after 48 hrs by SRB assay", "details": "HOP-62, 48 h", "summary_of_the_method": "as §2"}},
  "data": [
    {"compound": "O=C1CSC(N2N=C(c3ccccc3)CC2c2ccccc2O)=N1", "note": "(centres undefined)", "values": [
      {"measurement": "growth at 10 µM", "setting": "[1]", "value": -61.5, "unit": "%"},
      {"measurement": "growth at 10 µM", "setting": "[2]", "value": 101, "unit": "%"}
    ]},
    {"compound": "O=C1N=C(N2N=C(c3ccccc3)CC2c2ccccc2O)S/C1=C\\c1ccc(Cl)cc1", "note": "(centres undefined)", "values": [
      {"measurement": "growth at 10 µM", "setting": "[3]", "value": -25, "unit": "%"},
      {"measurement": "growth at 10 µM", "setting": "[2]", "value": 98.3, "unit": "%"}
    ]},
    {"compound": "O=C1N=C(N2N=C(c3ccccc3)CC2c2ccccc2O)S/C1=C\\c1cccc(Br)c1", "note": "(centres undefined)", "values": [
      {"measurement": "growth at 10 µM", "setting": "[2]", "value": 88.6, "unit": "%"},
      {"measurement": "growth at 10 µM", "setting": "[4]", "value": -54, "unit": "%"}
    ]},
    {"compound": "O=C1N=C(N2N=C(c3ccccc3)CC2c2ccccc2O)/C(=C/c2ccccc2)S1", "note": "(centres undefined)", "values": [
      {"measurement": "GI50", "setting": "[5]", "value": 1.82, "unit": "µM"},
      {"measurement": "GI50", "setting": "[6]", "value": 1.82, "unit": "µM"},
      {"measurement": "TGI", "setting": "[6]; read-out: pTGI (converted)", "value": 3.89, "unit": "µM"},
      {"measurement": "GI50", "setting": "[7]", "value": 1.62, "unit": "µM"},
      {"measurement": "TGI", "setting": "[7]; read-out: pTGI (converted)", "value": 2.95, "unit": "µM"},
      {"measurement": "GI50", "setting": "[8]", "value": 1.55, "unit": "µM"},
      {"measurement": "TGI", "setting": "[8]; read-out: pTGI (converted)", "value": 4.47, "unit": "µM"},
      {"measurement": "GI50", "setting": "[9]", "value": 1.55, "unit": "µM"},
      {"measurement": "TGI", "setting": "[9]; read-out: pTGI (converted)", "value": 3.24, "unit": "µM"},
      {"measurement": "GI50", "setting": "[10]", "value": 1.91, "unit": "µM"},
      {"measurement": "TGI", "setting": "[10]; read-out: pTGI (converted)", "value": 4.57, "unit": "µM"},
      {"measurement": "GI50", "setting": "[11]", "value": 1.62, "unit": "µM"},
      {"measurement": "TGI", "setting": "[11]; read-out: pTGI (converted)", "value": 4.47, "unit": "µM"},
      {"measurement": "GI50", "setting": "[12]", "value": 1.51, "unit": "µM"},
      {"measurement": "TGI", "setting": "[12]; read-out: pTGI (converted)", "value": 2.95, "unit": "µM"},
      {"measurement": "GI50", "setting": "[13]", "value": 1.55, "unit": "µM"},
      {"measurement": "TGI", "setting": "[13]; read-out: pTGI (converted)", "value": 2.88, "unit": "µM"},
      {"measurement": "GI50", "setting": "[14]", "value": 2, "unit": "µM"},
      {"measurement": "TGI", "setting": "[14]; read-out: pTGI (converted)", "value": 4.47, "unit": "µM"},
      {"measurement": "GI50", "setting": "[15]", "value": 1.7, "unit": "µM"},
      {"measurement": "TGI", "setting": "[15]; read-out: pTGI (converted)", "value": 3.09, "unit": "µM"},
      {"measurement": "GI50", "setting": "[16]", "value": 1.62, "unit": "µM"},
      {"measurement": "TGI", "setting": "[16]; read-out: pTGI (converted)", "value": 3.47, "unit": "µM"}
    ]}
  ]
}
